The test system of series [1] is Mus musculus. The series is described as follows: Anticonvulsant activity in CF1 mouse assessed as inhibition of 6 Hz corneal stimulation-induced limbic seizures at 4 mg/kg, ip administered 60 mins before 6 Hz corneal stimulation. The format is functional, organism-based. Further details: dose 4 mg/kg. Particulars: Limbic system. The method in brief:
(§1)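 Each analogue given ip at 4 mg/kg to five groups of CF-1 mice (n = 4 per group), one group per time point. Seizure challenge was 6 Hz corneal stimulation (32 mA for 3 s, corneal electrodes) at 15, 30, 60, 120 or 240 min after dosing. A mouse without a limbic seizure (jaw chomping, vibrissae twitching, forelimb clonus, Straub tail) was counted as protected.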

The subject of series [2] is Mus musculus. The series is described as follows: Anticonvulsant activity in CF1 mouse assessed as inhibition of 6 Hz corneal stimulation-induced limbic seizures at 4 mg/kg, ip administered 240 mins before 6 Hz corneal stimulation. The format is functional, organism-based. Also on record: dose 4 mg/kg. Particulars: Limbic system. The method in brief:
as §1

Series [3] has as its system Mus musculus. The series is described as follows: Anticonvulsant activity in CF1 mouse assessed as inhibition of 6 Hz corneal stimulation-induced limbic seizures at 4 mg/kg, ip administered 120 mins before 6 Hz corneal stimulation. In kind it is functional, organism-based. Further details: dose 4 mg/kg. Particulars: Limbic system. The method in brief:
as §1

A short description of series [4]: Toxicity in CF1 mouse assessed as motor function by rotarod test. In kind it is organism-based. The following applies: in vivo.
The nature of series [5]: Partition coefficient, log D at pH 7.4 by shake-flask method. In kind it is physicochemical. Particulars: octanol/water. The method in brief:
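Shake-flask partitioning between water-saturated n-octanol and PBS pH 7.4. Peptide (0.4 mg) was reconstituted in 1 mL PBS, or in octanol if poorly water-soluble. Octanol peptide was taken as total minus aqueous, and logD = log([octanol]/[aqueous]). Four independent preparations per analogue.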

Series [6] concerns Mus musculus. Description: Anticonvulsant activity in CF1 mouse assessed as inhibition of 6 Hz corneal stimulation-induced limbic seizures at 4 mg/kg, ip administered 30 mins before 6 Hz corneal stimulation. In kind it is functional, organism-based. The following applies: Limbic system. Also on record: dose 4 mg/kg. In short, it runs like this:
as §1

In series [7] the test system is Mus musculus. Description: Anticonvulsant activity in ip dosed CF1 mouse assessed as inhibition of 6 Hz corneal stimulation-induced limbic seizures. The format is functional. The following applies: CF1, Limbic system.
Series [8] can be described thus: Metabolic stability in rat serum assessed as half life at pH 7.5. The format is ADME, cell-free. The method in brief: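 Peptide (final 20 µM) was incubated in 25% rat serum with 0.1 M Tris-HCl pH 7.5 at 37 °C, serum pre-warmed 10 min. Aliquots taken up to 8 h were quenched with 15% TCA in 40% isopropanol, held 15 min at -20 °C and centrifuged. Intact peptide was measured by reversed-phase HPLC peak area, and half-life was calculated from the disappearance.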

Series [9] addresses T1, Galanin receptor type 2 (Homo sapiens, UniProt O43603).
T1 sequence (O43603 whole entry): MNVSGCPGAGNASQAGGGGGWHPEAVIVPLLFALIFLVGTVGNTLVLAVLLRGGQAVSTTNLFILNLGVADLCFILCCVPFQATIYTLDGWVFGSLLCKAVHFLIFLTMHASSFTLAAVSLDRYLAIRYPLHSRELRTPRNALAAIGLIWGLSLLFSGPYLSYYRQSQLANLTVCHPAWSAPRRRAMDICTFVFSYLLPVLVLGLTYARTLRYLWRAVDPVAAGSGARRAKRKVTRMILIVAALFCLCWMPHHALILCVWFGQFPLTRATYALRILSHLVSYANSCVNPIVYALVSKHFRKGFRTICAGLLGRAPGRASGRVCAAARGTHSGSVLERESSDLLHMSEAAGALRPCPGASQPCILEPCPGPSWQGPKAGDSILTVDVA
Description: Displacement of europium-labeled galanin from human GalR2 expressed in CHO-K1 cells. In kind it is cell-based.

The target of another series is T2, Galanin receptor type 3 (Homo sapiens, UniProt O60755).
T2 sequence (O60755 whole entry): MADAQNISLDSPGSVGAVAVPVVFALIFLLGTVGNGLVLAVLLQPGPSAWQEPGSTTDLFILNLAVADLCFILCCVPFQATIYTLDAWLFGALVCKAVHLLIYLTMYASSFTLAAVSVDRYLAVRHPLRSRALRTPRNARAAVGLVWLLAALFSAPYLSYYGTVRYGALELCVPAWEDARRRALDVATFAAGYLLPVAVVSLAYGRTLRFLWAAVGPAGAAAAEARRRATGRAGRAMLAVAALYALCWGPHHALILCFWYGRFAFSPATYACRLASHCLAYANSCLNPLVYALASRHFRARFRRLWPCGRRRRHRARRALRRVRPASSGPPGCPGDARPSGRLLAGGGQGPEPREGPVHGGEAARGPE
Description: Binding affinity to human GalR3.

Series [10] has as its target T1, Galanin receptor type 2. The series is described as follows: Binding affinity to human GalR2.
Series [11] deals with Mus musculus. Description: Anticonvulsant activity in CF1 mouse assessed as inhibition of 6 Hz corneal stimulation-induced limbic seizures at 4 mg/kg, ip administered 15 mins before 6 Hz corneal stimulation. In kind it is functional, organism-based. Also on record: dose 4 mg/kg. Particulars: Limbic system. In short, it runs like this:
as §1

In series [12] the test system is Mus musculus. The series is described as follows: Anticonvulsant activity in intracerebroventricularly dosed pharmacoresistant epilepsy CF1 mouse model. The format is functional. The method in brief:
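Intracerebroventricular injection in mice, followed by the 6 Hz seizure model (32 mA). ED50 was determined in nmole with 95% CI.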

Calls of active or inactive are those of the source. The calls are words filed in the database; no cut-off is given here.

Turning to `CCCCCCCCCCCCCCCC(=O)NCCCC[C@H](NC(=O)[C@H](CCCCN)NC(=O)[C@H](CCCCN)NC(=O)[C@@H]1CCCN1C(=O)CNC(=O)[C@H](CC(C)C)NC(=O)[C@H](CC(C)C)NC(=O)[C@H](Cc1ccc(O)cc1)NC(=O)CNC(=O)[C@H](C)NC(=O)[C@H](CO)NC(=O)[C@H](CC(N)=O)NC(=O)[C@H](CC(C)C)NC(=O)[C@@H](NC(=O)[C@H](Cc1c[nH]c2ccccc12)NC(=O)CNC)[C@@H](C)O)C(=O)N[C@@H](CCCCN)C(N)=O`, the result with Mus musculus [1], with Mus musculus [3] and with Mus musculus [6] was Active. The result in the series with Mus musculus [2] was inactive. In series [4], the TD50 came out at 21 mg/kg. The compound further gave a logD in series [5] of 1.26. For the same compound, in the series with Mus musculus [7], the ED50 came out at 0.8 mg/kg. For the same compound, the half-life in series [8] is 9.4 h. The compound also returned a Ki on Galanin receptor type 2 [9] of 51.5 nM.
Turning to `CSCC[C@H](NC(=O)[C@H](CC(C)C)NC(=O)CNC(=O)[C@H](Cc1ccccc1)NC(=O)[C@H](Cc1ccccc1)NC(=O)[C@H](CCC(N)=O)NC(=O)[C@H](CCC(N)=O)NC(=O)[C@@H]1CCCN1C(=O)CNC(=O)[C@H](CC(C)C)NC(=O)[C@H](CC(C)C)NC(=O)[C@H](Cc1ccc(O)cc1)NC(=O)CNC(=O)[C@H](C)NC(=O)[C@H](CO)NC(=O)[C@H](CC(N)=O)NC(=O)[C@H](CC(C)C)NC(=O)[C@@H](NC(=O)[C@H](Cc1c[nH]c2ccccc12)NC(=O)CN)[C@@H](C)O)C(N)=O` [GALANTIDE], the values for the equilibrium dissociation constant (Kd) at Galanin receptor type 3 and on Galanin receptor type 2 [10] were 40 nM and 1 nM, respectively.
As for `CC(C)C[C@H](NC(=O)[C@H](CC(C)C)NC(=O)[C@H](Cc1ccc(O)cc1)NC(=O)CNC(=O)[C@H](C)NC(=O)[C@H](CO)NC(=O)[C@H](CC(N)=O)NC(=O)[C@H](CC(C)C)NC(=O)[C@@H](NC(=O)[C@H](Cc1c[nH]c2ccccc12)NC(=O)CN)[C@@H](C)O)C(=O)NCC(=O)N1CCC[C@H]1C(=O)N[C@@H](Cc1cnc[nH]1)C(=O)N[C@@H](C)C(=O)N[C@H](C(N)=O)C(C)C`, the outcome with Mus musculus [1], in the series on Mus musculus [2], in the series with Mus musculus [3], in the series with Mus musculus [6] and in the series on Mus musculus [11] was inactive. The log distribution coefficient (logD) in [5] was found to be 0.66. In addition, the ED50 with Mus musculus [12] is 1.7 nmol. Moreover, the half-life in [8] stood at 0.13 h.

Values taken from ChEMBL document CHEMBL1151742, “Design, synthesis, and characterization of high-affinity, systemically-active galanin analogues with potent anticonvulsant activities” (J Med Chem, 2008).
